From ChEMBL document CHEMBL5724801, “EUbOPEN Chemogenomics Library - Multiplex” (2024)
Values joined by “and” are separate entries in the source; they are usually repeats but may differ in a detail not shown here. Identical values can stand only once.

System: HEK-293T
Assay: Multiplex assay against HEK293T
Assay type: toxicity, cell-based
Conditions: human
In short: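 Compound was added to live cells that had been stained at seeding with Hoechst33342, BioTracker Green Microtubule Cytoskeleton Dye, MitoTracker Red and Annexin V Alexa Fluor 680, and imaging followed on a CQ1 microscope at 37°C and 5% CO2. CellPathfinder machine-learning gating divided cells into Hoechst high-intensity objects or normal cells, normal cells into healthy, pyknosed or fragmented nuclei, and pyknosed cells into mitotic or apoptotic. Tubulin, mitochondrial-mass and membrane-permeability phenotypes are per cents of healthy-nucleus cells.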

[1] = 12 h, 1 µM, compound concentration 1 uM
[2] = 12 h, 10 µM, compound concentration 10 uM
[3] = 24 h, 1 µM, compound concentration 1 uM
[4] = 24 h, 10 µM, compound concentration 10 uM
[5] = 48 h, 1 µM, compound concentration 1 uM
[6] = 48 h, 10 µM, compound concentration 10 uM

## CCN1CCN(Cc2ccc(Nc3ncc(F)c(-c4cc(F)c5nc(C)n(C(C)C)c5c4)n3)nc2)CC1.CS(=O)(=O)O
[1]
  Population Fragmented Nuclei (%): 2.72% and 5.37%
  Population Healthy Nuclei (%): 46.26% and 18.79%
  Population Hoechst High Intensity Objects (%): 1.01% and 0%
  Population Membrane Permeable-Phenotype (%): 0.74% and 0%
  Population Mitotic Cells (%): 90.67% and 79.65%
  Population Normal (%): 98.99% and 100%
  Population Pyknosed Nuclei (%): 51.02% and 75.84%
  Population Tubulin-Different-Phenotype (%): 23.53% and 64.29%
  Total Cell Count: 297 and 149
[2]
  Population Fragmented Nuclei (%): 1.2% and 2.36%
  Population Hoechst High Intensity Objects (%): 0.4% and 0%
  Population Membrane Permeable-Phenotype (%): 0%
  Population Mitochondria Different-Phenotype (%): 53.85% and 28.57%
  Population Mitotic Cells (%): 88.21% and 74.36%
  Population Normal (%): 99.6% and 100%
  Population Pyknosed Nuclei (%): 78% and 92.13%
  Population Tubulin-Different-Phenotype (%): 84.62% and 28.57%
  Total Cell Count: 251 and 127
[3]
  Population Fragmented Nuclei (%): 1.38% and 4.83%
  Population Healthy Nuclei (%): 71.43% and 24.14%
  Population Hoechst High Intensity Objects (%): 0.23% and 0%
  Population Membrane Permeable-Phenotype (%): 2.9% and 2.86%
  Population Mitochondria Different-Phenotype (%): 26.13% and 22.86%
  Population Mitotic Cells (%): 82.2% and 83.5%
  Population Normal (%): 99.77% and 100%
  Population Pyknosed Nuclei (%): 27.19% and 71.03%
  Population Tubulin-Different-Phenotype (%): 47.42% and 25.71%
  Total Cell Count: 435 and 145
[4]
  Population Fragmented Nuclei (%): 0.69% and 4.07%
  Population Healthy Nuclei (%): 25.86% and 10.57%
  Population Hoechst High Intensity Objects (%): 0%
  Population Membrane Permeable-Phenotype (%): 0% and 23.08%
  Population Mitochondria Different-Phenotype (%): 52% and 38.46%
  Population Mitotic Cells (%): 64.32% and 55.24%
  Population Normal (%): 100%
  Population Pyknosed Nuclei (%): 73.45% and 85.37%
  Population Tubulin-Different-Phenotype (%): 93.33% and 53.85%
  Total Cell Count: 290 and 123
[5]
  Population Fragmented Nuclei (%): 2.67% and 1.8%
  Population Healthy Nuclei (%): 85.01% and 53.89%
  Population Hoechst High Intensity Objects (%): 0.13% and 0%
  Population Membrane Permeable-Phenotype (%): 9.27% and 2.22%
  Population Mitochondria Different-Phenotype (%): 37.67% and 48.89%
  Population Mitotic Cells (%): 82.47% and 79.73%
  Population Normal (%): 99.87% and 100%
[6]
  Population Fragmented Nuclei (%): 3.24% and 4.8%
  Population Healthy Nuclei (%): 28.78% and 13.6%
  Population Hoechst High Intensity Objects (%): 0% and 0.79%
  Population Membrane Permeable-Phenotype (%): 1.25% and 0%
  Population Mitochondria Different-Phenotype (%): 96.25% and 58.82%
  Population Mitotic Cells (%): 30.16% and 40.2%
  Population Normal (%): 100% and 99.21%
  Population Pyknosed Nuclei (%): 67.99% and 81.6%
  Population Tubulin-Different-Phenotype (%): 85% and 58.82%
  Total Cell Count: 278 and 126

## CCn1c(-c2nc3cc(C(=O)N4CCCC(N)C4)ccc3n2C)cc2ccccc21.Cl (configuration not stated)
[1]
  Population Fragmented Nuclei (%): 9% and 5% and 1.84% and 3.31%
  Population Hoechst High Intensity Objects (%): 7% and 6% and 0%
  Population Membrane Permeable-Phenotype (%): 0%
  Population Mitochondria Different-Phenotype (%): 52% [middle of 4 runs]
  Population Mitotic Cells (%): 87.4% [middle of 4 runs]
  Population Normal (%): 92% and 93% and 100%
  Total Cell Count: 351 [middle of 4 runs]
[2]
  Population Fragmented Nuclei (%): 8% and 6% and 2.45% and 0.66%
  Population Hoechst High Intensity Objects (%): 8% [middle of 4 runs]
  Population Membrane Permeable-Phenotype (%): 0% and 0.78%
  Population Mitotic Cells (%): 46% and 86.32% and 69.7%
  Population Normal (%): 88% and 91% and 99.7% and 100%
  Population Tubulin-Different-Phenotype (%): 66.67% [middle of 4 runs]
  Total Cell Count: 398 [middle of 4 runs]
[3]
  Population Fragmented Nuclei (%): 9% and 1.41% and 1.3%
  Population Healthy Nuclei (%): 79% [middle of 4 runs]
  Population Hoechst High Intensity Objects (%): 6% and 4% and 0.2% and 0%
  Population Membrane Permeable-Phenotype (%): 0% and 1.42% and 4.76%
  Population Mitochondria Different-Phenotype (%): 37% [middle of 4 runs]
  Population Mitotic Cells (%): 64% and 60% and 92.7% and 77.27%
  Population Normal (%): 93% and 95% and 99.8% and 100%
  Population Tubulin-Different-Phenotype (%): 22% and 14% and 16.24% and 11.9%
[4]
  Population Apoptotic (%): 51% and 40% and 33.59% and 49.56%
  Population Hoechst High Intensity Objects (%): 12% and 9% and 0%
  Population Membrane Permeable-Phenotype (%): 1% and 0% and 0.79%
  Population Mitochondria Different-Phenotype (%): 72% [middle of 4 runs]
  Population Mitotic Cells (%): 48% and 59% and 66.41% and 50.44%
  Population Normal (%): 87% and 90% and 100%
  Population Tubulin-Different-Phenotype (%): 64% and 58% and 63.64% and 33.33%
[5]
  Population Fragmented Nuclei (%): 12% [middle of 4 runs]
  Population Healthy Nuclei (%): 79% and 81% and 86.51% and 57.44%
  Population Hoechst High Intensity Objects (%): 5% and 4% and 0%
  Population Membrane Permeable-Phenotype (%): 1% and 0% and 6.55% and 0.89%
  Population Mitochondria Different-Phenotype (%): 28% [middle of 4 runs]
  Population Mitotic Cells (%): 79% and 85% and 95.24% and 75.9%
  Population Normal (%): 94% and 95% and 100%
[6]
  Population Apoptotic (%): 50% and 52% and 28.06% and 40.68%
  Population Healthy Nuclei (%): 73% and 79% and 77.55% and 60.49%
  Population Membrane Permeable-Phenotype (%): 0% and 1.26% and 2.04%
  Population Mitochondria Different-Phenotype (%): 65% and 71% and 79.5% and 83.67%
  Population Mitotic Cells (%): 49% and 47% and 71.94% and 59.32%
  Population Normal (%): 84% and 91% and 99.86% and 97.59%
